The source made the active and inactive calls. The calls are words filed in the database; no cut-off is given here.

Data set [1] has as its system Acinetobacter baumannii. Description: Potentiation of minocycline-induced antibacterial activity against multidrug-resistant Acinetobacter baumannii AB027 at 4 ug/ml after 18 hrs by checkerboard assay. The format is functional. The gist of the method: (§1)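 Checkerboard in Mueller-Hinton broth: antibiotic serially diluted along one axis and adjuvant along the other (10 × 7 matrix). Inoculum from a 0.5 McFarland saline suspension diluted 1:50 in MHB; 18 h at 37 °C, then plate read. MIC is the lowest concentration with no growth. FIC of each agent is its concentration in a no-growth well divided by its MIC alone; FIC index is the sum of both. FIC index ≤0.5 counts as synergy.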

Data set [2] relates to Pseudomonas aeruginosa. Description: Potentiation of minocycline-induced antibacterial activity against multidrug/extremely drug-resistant/colistin-susceptible Pseudomonas aeruginosa isolate P259-96918 assessed as fold reduction in minocycline MIC at 4 ug/ml after 18 hrs by checkerboard assay relative to control. The format is functional. The gist of the method: (§2)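 Checkerboard in Mueller-Hinton broth, 10 × 7 matrix, with the adjuvant held at 4 µg/mL. Inoculum from a 0.5 McFarland suspension diluted 1:50; 18 h at 37 °C. Antibiotic MIC (lowest concentration with no growth) with adjuvant is compared with the antibiotic MIC alone, giving a fold reduction.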

In data set [3] the test system is Acinetobacter baumannii. Description: Synergistic antibacterial activity against multidrug-resistant Acinetobacter baumannii AB031 after 18 hrs in presence of rifampicin by checkerboard assay. It is filed as functional. The settings on record: AB031, 18 h. The gist of the method:
(§3)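 Checkerboard in MHB with a 10 × 7 matrix: antibiotic serially diluted along one axis, adjuvant along the other. Inoculum was a 1:50 dilution of a 0.5 McFarland suspension, incubated 18 h at 37 °C and read on a plate reader. Each FIC is the concentration in a no-growth well divided by the MIC alone; FIC index is their sum, with ≤0.5 taken as synergy.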

In data set [4] the test system is Pseudomonas aeruginosa. Description: Potentiation of rifampicin-induced antibacterial activity against Pseudomonas aeruginosa PAO750 harboring RND efflux pump/OpmH deletion mutant after 18 hrs by checkerboard assay. The format is functional. The gist of the method:
as §1

The subject of data set [5] is Acinetobacter baumannii. The data set can be described thus: Potentiation of minocycline-induced antibacterial activity against multidrug-resistant Acinetobacter baumannii AB031 at 4 ug/ml after 18 hrs by checkerboard assay. It is filed as functional. Put shortly: as §1
Data set [6] concerns Klebsiella pneumoniae. The data set can be described thus: Synergistic antibacterial activity against multidrug-resistant Klebsiella pneumoniae 116381 after 18 hrs in presence of minocycline by checkerboard assay. It is filed as functional. The following applies: Klebsiella pneumoniae, 116381, 18 h. Put shortly:
(§4)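 Checkerboard in Mueller-Hinton broth: antibiotic serially diluted along one axis and adjuvant along the other (10 × 7 matrix). Inoculum was overnight culture set to 0.5 McFarland in saline, then diluted 1:50 in broth. Incubated 18 h at 37 °C. MIC was the lowest concentration with no growth. FIC index is the sum of both FICs (combination concentration ÷ MIC alone); ≤0.5 counted as synergy.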

For data set [7], the system named is Klebsiella pneumoniae. The data set can be described thus: Synergistic antibacterial activity against multidrug-resistant Klebsiella pneumoniae 116381 after 18 hrs in presence of rifampicin by checkerboard assay. It is filed as functional. The settings on record: Klebsiella pneumoniae, 116381, 18 h. Put shortly:
as §4

The test system of data set [8] is Pseudomonas aeruginosa. The data set can be described thus: Potentiation of gentamicin-induced antibacterial activity against Pseudomonas aeruginosa PAO1 at 4 ug/ml after 18 hrs by checkerboard assay. It is filed as functional. The gist of the method:
as §1

Data set [9] relates to Pseudomonas aeruginosa. The data set can be described thus: Potentiation of rifampicin-induced antibacterial activity against multidrug/extremely drug-resistant/colistin-susceptible Pseudomonas aeruginosa isolate 101885 assessed as fold reduction in rifampicin MIC at 4 ug/ml after 18 hrs by checkerboard assay relative to control. It is filed as functional. Put shortly:
as §2

Data set [10] relates to Enterobacter cloacae. Description: Synergistic antibacterial activity against multidrug-resistant Enterobacter cloacae 117029 after 18 hrs in presence of minocycline by checkerboard assay. It is filed as functional. The following applies: Enterobacter cloacae, 117029, 18 h. The gist of the method: as §3
The nature of data set [11]: Cytotoxicity against human JIMT1 cells assessed as cell viability at 20 uM after 48 hrs by MTS assay relative to control. The format is cell-based, JIMT-1. The settings on record: read-out: Activity. Put shortly:
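DU145 and JIMT-1 grown in DMEM with 10% FBS and penicillin/streptomycin at 37 °C, 5% CO2. 7500–9000 cells/well were seeded for 24 h, then treated at 2.5–30 µM (final) for 48 h. MTS reagent (20% v/v) added for 4 h and OD read at 490 nm after blank subtraction; viability expressed relative to vehicle control.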
(Tetrazolium assays rely on reduction of a dye to a coloured formazan, in cell work by metabolically active cells.)

The test system of data set [12] is Pseudomonas aeruginosa. The data set can be described thus: Potentiation of rifampicin-induced antibacterial activity against multidrug/extremely drug-resistant/colistin-susceptible Pseudomonas aeruginosa isolate P259-96918 at 4 ug/ml after 18 hrs by checkerboard assay. The format is functional. Put shortly: as §1
In data set [13] the test system is Pseudomonas aeruginosa. The data set can be described thus: Potentiation of minocycline-induced antibacterial activity against multidrug/extremely drug-resistant/colistin-susceptible Pseudomonas aeruginosa isolate P262-101856 at 4 ug/ml after 18 hrs by checkerboard assay. It is filed as functional. Put shortly: as §1
Data set [14] has as its system Pseudomonas aeruginosa. Description: Potentiation of minocycline-induced antibacterial activity against multidrug/extremely drug-resistant/colistin-resistant Pseudomonas aeruginosa isolate 91433 at 4 ug/ml after 18 hrs by checkerboard assay. The format is functional. Put shortly: as §1
In data set [15] the test system is Acinetobacter baumannii. Description: Antibacterial activity against multidrug-resistant Acinetobacter baumannii AB030 after 18 hrs by microtiter dilution assay. It is filed as functional. The following applies: AB030, 18 h. Put shortly:
(§5)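 Broth microdilution following CLSI guidelines. An overnight culture was adjusted to 0.5 McFarland in saline, then diluted 1:50 in Mueller-Hinton broth. This inoculum was added in equal volume to 2-fold serial dilutions of agent in MHB and incubated 18 h at 37 °C. MIC was the lowest concentration with no visible growth.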

For data set [16], the system named is Pseudomonas aeruginosa. The data set can be described thus: Potentiation of kanamycin A-induced antibacterial activity against Pseudomonas aeruginosa PAO1 at 4 ug/ml after 18 hrs by checkerboard assay. The format is functional. Put shortly: as §1
Data set [17] has as its system Pseudomonas aeruginosa. Description: Potentiation of minocycline-induced bactericidal activity against Pseudomonas aeruginosa PAO1 at 0.125 times antibacterial MIC after 90 mins. It is filed as functional. The gist of the method: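 Combination time-kill in PAO1 (LB, 37 °C). Aliquots taken at 0–360 min, serially diluted in PBS, plated on LB agar, and CFU counted after 20 h at 37 °C.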

In data set [18] the test system is Pseudomonas aeruginosa. Description: Potentiation of rifampicin-induced antibacterial activity against Pseudomonas aeruginosa PAO200 harboring MexAB-oprM deletion mutant after 18 hrs by checkerboard assay. The format is functional. The gist of the method: as §1
The subject of data set [19] is Pseudomonas aeruginosa. Description: Synergistic antibacterial activity against Pseudomonas aeruginosa PAO1 after 18 hrs in presence of vancomycin by checkerboard assay. The format is functional. The following applies: PAO1, 18 h. The gist of the method:
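Checkerboard in MHB: antibiotic diluted along one axis and adjuvant along the other (10 × 7 matrix). Inoculum was a 1:50 dilution in MHB of a 0.5 McFarland saline suspension; incubated 18 h at 37 °C. Each FIC = concentration in the no-growth well divided by the MIC alone; FIC index = sum of both FICs. ≤0.5 synergy, 0.5–4 no interaction, ≥4 antagonism.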

For data set [20], the system named is Pseudomonas aeruginosa. Description: Potentiation of minocycline-induced antibacterial activity against multidrug/extremely drug-resistant/colistin-resistant Pseudomonas aeruginosa isolate 101243 assessed as fold reduction in minocycline MIC at 4 ug/ml after 18 hrs by checkerboard assay relative to control. The format is functional. Put shortly:
as §2

Data set [21] has as its system Escherichia coli. The data set can be described thus: Antibacterial activity against Escherichia coli ATCC 25922 after 18 hrs by microtiter dilution assay. The format is functional. The settings on record: ATCC 25922, 18 h. Put shortly: as §5
Data set [22] concerns Klebsiella pneumoniae. Description: Potentiation of rifampicin-induced antibacterial activity against multidrug-resistant Klebsiella pneumoniae 116381 at 4 ug/ml after 18 hrs by checkerboard assay. The format is functional. Put shortly: as §1
For data set [23], the system named is Pseudomonas aeruginosa. The data set can be described thus: Antibacterial activity against multidrug/extremely drug-resistant/colistin-resistant Pseudomonas aeruginosa isolate 91433 after 18 hrs by microtiter dilution assay. The format is functional. The following applies: isolate 91433, 18 h. Put shortly:
as §5

For data set [24], the system named is Acinetobacter baumannii. The data set can be described thus: Synergistic antibacterial activity against multidrug-resistant Acinetobacter baumannii AB027 after 18 hrs in presence of minocycline by checkerboard assay. The format is functional. The settings on record: AB027, 18 h. Put shortly: as §3

In general, MIC refers to the least concentration at which growth counts as inhibited. In the case of `Cl.Cl.Cl.Cl.Cl.Cl.Cl.NCCCC[C@H](N)C(=O)N(CCCCCCCCCCCCO[C@@H]1[C@@H](O[C@H]2O[C@H](CO)[C@@H](O)[C@H](N)[C@H]2O)[C@H](N)C[C@H](N)[C@H]1O[C@H]1O[C@H](CN)[C@@H](O)C[C@H]1N)Cc1c2ccccc2c(Cl)c2ccccc12`, the “fractional inhibitory concentration index (FICI)” value worked out at 0.258 in [1]; 0.156 in data set [4]; 0.625 in data set [5]; 1.125 in data set [8]; 0.039 in [12]; 0.133 in [13]. For the same compound, the “fractional inhibitory concentration index (FICI)” value in data set [14] came to 0.266; in data set [16], 1.016; in data set [18], 0.129; in [22] it was 0.047. Besides, the “fold change (FC)” value in data set [2] was determined as 64; in [9] it was 128; in [20], 4. In addition, the MIC in [3] worked out at 1 mg/L; in data set [6] it was 16 mg/L; in [7], 4 mg/L; in [10], 8 mg/L; in [15], 64 mg/L; in [19] it was 4 mg/L. Further, the MIC in [21] was found to be 32 mg/L; in data set [23], 8 mg/L; in data set [24] it was 1 mg/L. The viability at 48 h, 20 µM in data set [11] was over 50%. Besides, in data set [17], the result was Active.

Source of the values: ChEMBL document CHEMBL4014308, “Amphiphilic Tobramycin-Lysine Conjugates Sensitize Multidrug Resistant Gram-Negative Bacteria to Rifampicin and Minocycline” (J Med Chem, 2017).
